Assay results from ChEMBL document CHEMBL1154715, “Identification of benzofuro[2,3-b]quinoline derivatives as a new class of antituberculosis agents” (Eur J Med Chem, 2010).
Converted amounts (≈) assume the structure as drawn.

Tests used:
SF-268 [1] = experiment: Cytotoxicity against human SF268 cells at 20 ug/ml after 48 hrs by SRB assay; type: functional
Summary of the method: (§1)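 MCF7, NCI-H460 and SF-268 cells were kept in RPMI-1640 with 5% fetal bovine serum, then seeded and preincubated in microtiter plates. Compound was added at two fixed concentrations and incubated for 48 h. The endpoint was sulforhodamine B protein staining, reported as percent growth of treated cells relative to untreated controls.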

SF-268 [2] = experiment: Cytotoxicity against human SF268 cells at 4 ug/ml after 48 hrs by SRB assay; type: functional; summary of the method: as §1
NCI-H460 [3] = experiment: Cytotoxicity against human NCI-H460 cells at 20 ug/ml after 48 hrs by SRB assay; type: functional; summary of the method: as §1
MCF7 [4] = experiment: Cytotoxicity against human MCF7 cells at 4 ug/ml after 48 hrs by SRB assay; type: functional; summary of the method: as §1
NCI-H460 [5] = experiment: Cytotoxicity against human NCI-H460 cells at 4 ug/ml after 48 hrs by SRB assay; type: functional; summary of the method: as §1
MCF7 [6] = experiment: Cytotoxicity against human MCF7 cells at 20 ug/ml after 48 hrs by SRB assay; type: functional; summary of the method: as §1
[7] = test system: Mycobacterium tuberculosis; experiment: Antitubercular activity against Mycobacterium tuberculosis H37Rv ATCC 27294 by microplate Alamar blue assay; type: functional
Summary of the method: (§2)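 M. tuberculosis H37Rv (ATCC 27294) in BACTEC 12B medium; broth microdilution, Microplate Alamar Blue readout. MIC taken as lowest concentration giving 90% reduction in fluorescence versus controls.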

[8] = Selectivity index, ratio of IC50 for african green monkey Vero cells to MIC for Mycobacterial tuberculosis H37Rv ATCC 27294; type: functional
Summary of the method: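 SI calculated as IC50/MIC, where MIC (H37Rv, Alamar Blue microdilution in BACTEC 12B medium) is the lowest concentration cutting fluorescence 90% versus controls.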

Vero = experiment: Cytotoxicity against african green monkey Vero cells after 72 hrs by MTT assay; type: cell-based, Chlorocebus sabaeus
[9] = test system: Mycobacterium tuberculosis; experiment: Antitubercular activity against Mycobacterium tuberculosis H37Rv ATCC 27294 at <0.2 ug/ml by microplate Alamar blue assay; type: functional; summary of the method: as §2

| Compound | Activity (SF-268 [1]) [%] | Activity (SF-268 [2]) [%] | Activity (NCI-H460 [3]) [%] | Activity (MCF7 [4]) [%] | Activity (NCI-H460 [5]) [%] | Activity (MCF7 [6]) [%] | MIC [7] [µg/mL] | Selectivity Index [8] | IC50 (Vero) [µg/mL] | inhibition (INH) [9] [%] |
| --- | --- | --- | --- | --- | --- | --- | --- | --- | --- | --- |
| c1ccc(Oc2c3ccccc3nc3oc4ccccc4c23)cc1 | 108 | 108 | 91 | 94 | 99 | 64 | > 100 |  |  |  |
| COc1c2ccccc2nc2oc3ccccc3c12 | 98 | 98 | 68 | 102 | 90 | 92 | < 0.2 | >58.85 | 11.77 (≈ 47.2 µM) | 99 |
| c1ccc(Nc2c3ccccc3nc3oc4ccccc4c23)cc1 | 76 | 118 | 53 | 118 | 104 | 44 | 5.35 (≈ 17.2 µM) | 1.15 | 6.14 (≈ 19.8 µM) |  |
| CO[C@H]1/C=C/O[C@@]2(C)Oc3c(C)c(O)c4c(O)c(c(/C=N/N5CCN(C)CC5)c(O)c4c3C2=O)NC(=O)/C(C)=C\C=C\[C@H](C)[C@H](O)[C@@H](C)[C@@H](O)[C@@H](C)[C@H](OC(C)=O)[C@@H]1C [RIFAMPIN] |  |  |  |  |  |  | 0.125 (≈ 0.152 µM) | 400 | 100 (≈ 122 µM) |  |
| CC(=O)c1ccc(Oc2c3ccccc3nc3oc4ccccc4c23)cc1 | 100 | 104 | 62 | 100 | 104 | 88 | > 100 |  |  |  |
| CC(=O)c1ccc(Nc2c3ccccc3nc3oc4ccccc4c23)cc1 | 63 | 109 | 20 | 106 | 64 | 49 | 14.6 (≈ 41.3 µM) |  |  |  |
| CN(C)c1c2ccccc2nc2oc3ccccc3c12 | 91 | 102 | 76 | 87 | 108 | 48 | < 0.2 | >150 | > 30 |  |
| Nc1c2ccccc2nc2oc3ccccc3c12 | 72 | 84 | 107 | 114 | 110 | 113 | > 100 |  |  |  |
| CNc1c2ccccc2nc2oc3ccccc3c12 | 86 | 98 | 99 | 100 | 102 | 99 | < 0.2 | >27.75 | 5.55 (≈ 22.4 µM) |  |
| CCOc1c2ccccc2nc2oc3ccccc3c12 | 90 | 86 | 84 | 99 | 92 | 77 | 1.44 (≈ 5.47 µM) | 7.18 | 10.34 (≈ 39.3 µM) |  |
| COc1cccc(Nc2c3ccccc3nc3oc4ccccc4c23)c1 | 60 | 97 | 46 | 107 | 99 | 84 | 17.8 (≈ 52.4 µM) |  |  |  |
| COc1ccc(Nc2c3ccccc3nc3oc4ccccc4c23)cc1 | 87 | 111 | 17 | 109 | 83 | 35 | 2.63 (≈ 7.73 µM) | 1.38 | 3.63 (≈ 10.7 µM) |  |
